According to ChEMBL document CHEMBL5712905, “H3K27M induces defective chromatin spread of PRC2-mediated repressive H3K27me2/me3 and is essential for glioma tumorigenesis” (2019):
Calls of active or inactive are those of the source. The rule behind the calls is not given here.

Key:
[1] = system: BT-245; assay: Growth inhibition of human BT-245 cells expressing mutant K27M at 0.5 to 10 uM after 7 days by Alamar blue assay; format: functional, cell-based; details: dose 0.5-10 µM, time 7.0 day
How it was run: (§1)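 Tumor-derived cells were grown in NS-A proliferation medium with bFGF (10 ng/mL), rhEGF (20 ng/mL) and heparin on poly-L-ornithine/laminin coating. They were plated at 7000 cells/well and exposed to EZH2 inhibitor (0.5–10 uM) or DMSO vehicle for 7 days, with media changed every 3 days. Alamar blue was added on day 7 for 6 h and absorbance read at 570 and 600 nm. Percent difference versus untreated growth control was derived from an extinction-coefficient formula; values are the mean of three replicates ± SEM.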

[2] = system: BT-245; assay: Growth inhibition of K27M knock-out human BT-245 cells at 0.5 to 10 uM after 7 days by Alamar blue assay; format: functional, cell-based; details: dose 0.5-10 µM, time 7.0 day; how it was run: as §1
[3] = system: BT-245; assay: Growth inhibition of K27M knock-out human BT-245 cells at 3 uM assessed as normalized cell index after 7 days by Alamar blue assay relative to control; format: functional; details: time 7 day; how it was run: as §1
[4] = molecular target: Histone-lysine N-methyltransferase EZH2 (Homo sapiens) (UniProt Q15910); assay: Inhibition of EZH2 in human BT-245 cells expressing mutant K27M assessed as decrease in H3K27me3 deposition by western blot method; format: cell-based
Sequence of Histone-lysine N-methyltransferase EZH2 (Homo sapiens) (Q15910 whole entry, looked up): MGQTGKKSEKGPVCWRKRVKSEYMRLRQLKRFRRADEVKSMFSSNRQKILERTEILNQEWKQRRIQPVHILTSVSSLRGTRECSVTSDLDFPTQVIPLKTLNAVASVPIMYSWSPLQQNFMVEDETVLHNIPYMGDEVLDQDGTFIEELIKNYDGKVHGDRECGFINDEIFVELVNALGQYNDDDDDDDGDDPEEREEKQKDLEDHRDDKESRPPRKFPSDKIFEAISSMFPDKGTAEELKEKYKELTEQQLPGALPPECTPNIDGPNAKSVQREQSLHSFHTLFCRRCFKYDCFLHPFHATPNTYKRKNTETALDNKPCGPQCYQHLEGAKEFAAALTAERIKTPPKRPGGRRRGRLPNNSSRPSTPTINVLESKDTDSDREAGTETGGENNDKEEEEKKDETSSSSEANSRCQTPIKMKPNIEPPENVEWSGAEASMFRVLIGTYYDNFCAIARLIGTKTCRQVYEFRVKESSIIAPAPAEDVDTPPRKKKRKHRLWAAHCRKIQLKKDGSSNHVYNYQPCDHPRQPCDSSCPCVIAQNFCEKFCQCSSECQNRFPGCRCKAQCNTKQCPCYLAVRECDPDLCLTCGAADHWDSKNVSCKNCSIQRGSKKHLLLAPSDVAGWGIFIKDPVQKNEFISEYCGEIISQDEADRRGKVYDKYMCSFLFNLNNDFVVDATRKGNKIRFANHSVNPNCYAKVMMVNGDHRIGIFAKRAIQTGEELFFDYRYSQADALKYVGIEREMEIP

[5] = system: BT-245; assay: Growth inhibition of human BT-245 cells expressing mutant K27M at 3.5 uM assessed as normalized cell index after 7 days by Alamar blue assay relative to control; format: functional; details: time 7 day; how it was run: as §1
[6] = system: BT-245; assay: Growth inhibition of K27M knock-out human BT-245 cells at 4 uM assessed as normalized cell index after 7 days by Alamar blue assay relative to control; format: functional; details: time 7 day; how it was run: as §1
[7] = system: BT-245; assay: Growth inhibition of K27M knock-out human BT-245 cells at 7 uM assessed as normalized cell index after 7 days by Alamar blue assay relative to control; format: functional; details: time 7 day; how it was run: as §1
[8] = system: BT-245; assay: Growth inhibition of K27M knock-out human BT-245 cells at 2.5 uM assessed as normalized cell index after 7 days by Alamar blue assay relative to control; format: functional; details: time 7 day; how it was run: as §1
[9] = system: BT-245; assay: Growth inhibition of human BT-245 cells expressing mutant K27M at 3 uM assessed as normalized cell index after 7 days by Alamar blue assay relative to control; format: functional; details: time 7 day; how it was run: as §1
[10] = system: BT-245; assay: Growth inhibition of human BT-245 cells expressing mutant K27M at 2.5 uM assessed as normalized cell index after 7 days by Alamar blue assay relative to control; format: functional; details: time 7 day; how it was run: as §1
[11] = system: BT-245; assay: Growth inhibition of K27M knock-out human BT-245 cells at 1.5 uM assessed as normalized cell index after 7 days by Alamar blue assay relative to control; format: functional; details: time 7 day; how it was run: as §1
[12] = system: BT-245; assay: Growth inhibition of K27M knock-out human BT-245 cells at 10 uM assessed as normalized cell index after 7 days by Alamar blue assay relative to control; format: functional; details: time 7 day; how it was run: as §1
[13] = molecular target: Histone-lysine N-methyltransferase EZH2 (Homo sapiens) (UniProt Q15910); assay: Inhibition of EZH2 in human G477 cells assessed as decrease in H3K27me2 deposition by western blot method; format: cell-based
[14] = system: BT-245; assay: Growth inhibition of human BT-245 cells expressing mutant K27M at 7 uM assessed as normalized cell index after 7 days by Alamar blue assay relative to control; format: functional; details: time 7 day; how it was run: as §1
[15] = system: BT-245; assay: Growth inhibition of K27M knock-out human BT-245 cells at 3.5 uM assessed as normalized cell index after 7 days by Alamar blue assay relative to control; format: functional; details: time 7 day; how it was run: as §1
[16] = molecular target: Histone-lysine N-methyltransferase EZH2 (Homo sapiens) (UniProt Q15910); assay: Inhibition of EZH2 in human G477 cells assessed as decrease in H3K27me3 deposition by western blot method; format: cell-based
[17] = system: BT-245; assay: Growth inhibition of human BT-245 cells expressing mutant K27M at 10 uM assessed as normalized cell index after 7 days by Alamar blue assay relative to control; format: functional; details: time 7 day; how it was run: as §1
[18] = system: BT-245; assay: Growth inhibition of K27M knock-out human BT-245 cells at 8 uM assessed as normalized cell index after 7 days by Alamar blue assay relative to control; format: functional; details: time 7 day; how it was run: as §1
[19] = system: BT-245; assay: Growth inhibition of human BT-245 cells expressing mutant K27M at 4 uM assessed as normalized cell index after 7 days by Alamar blue assay relative to control; format: functional; details: time 7 day; how it was run: as §1
[20] = system: BT-245; assay: Growth inhibition of human BT-245 cells expressing mutant K27M at 1.5 uM assessed as normalized cell index after 7 days by Alamar blue assay relative to control; format: functional; details: time 7 day; how it was run: as §1
[21] = system: BT-245; assay: Growth inhibition of human BT-245 cells expressing mutant K27M at 5 uM assessed as normalized cell index after 7 days by Alamar blue assay relative to control; format: functional; details: time 7 day; how it was run: as §1
[22] = system: BT-245; assay: Growth inhibition of K27M knock-out human BT-245 cells at 5 uM assessed as normalized cell index after 7 days by Alamar blue assay relative to control; format: functional; details: time 7 day; how it was run: as §1
[23] = molecular target: Histone-lysine N-methyltransferase EZH2 (Homo sapiens) (UniProt Q15910); assay: Inhibition of EZH2 in human BT-245 cells expressing mutant K27M assessed as decrease in H3K27me2 deposition by western blot method; format: cell-based

`CCCc1cc(C)[nH]c(=O)c1CNC(=O)c1cc(-c2ccnc(N3CCN(C)CC3)c2)cc2c1cnn2C(C)C` was tested, and the Activity [1] was “Active” and the Activity [2] was “Active”.

`CCCc1cc(C)[nH]c(=O)c1CNC(=O)c1cc(-c2ccc(N3CCN(C(C)C)CC3)nc2)cc2c1cnn2C(C)C` was tested, and the Activity_index [3] was 112.32%, the inhibition [4] was “Active” and the Activity_index [5] was 92.89%. It also gave an Activity_index [6] of 109.66%, an Activity_index [7] of 106.11% and an Activity_index [8] of 106.57%. It also gave an Activity_index [9] of 93.39%, an Activity_index [10] of 96% and an Activity_index [11] of 107.71%. For the same molecule, the Activity_index [12] was 50.02%, the inhibition [13] was “Active” and the Activity_index [14] was 25.18%. For the same molecule, the Activity_index [15] was 97.97%, the inhibition [16] was “Active” and the Activity_index [17] was 27.95%. It also gave an Activity_index [18] of 63.65%, an Activity_index [19] of 85.7% and an Activity_index [20] of 93.5%. For the same molecule, the Activity_index [21] was 73.66%, the Activity_index [22] was 108.08% and the inhibition [23] was “Active”.
